Casp6 inh – human caspase-6 inhibitors, primary screen, biochemical, VEID-R110 fluorescence, single point, set 2. purified caspase-6, Z-VEID-R110 cleavage fluorescence. AID 686996, 2013. P55212. hit rate 0.53% among 350,000. inhibition, % at 12.5 µM;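 active means mean inhibition across replicates at least about 35%, with every replicate also reaching that limit, limit read from the data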;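 further: 0% = median of neutral control wells and 100% = no fluorescence left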
Target sequence (P55212 24-179 limits assumed): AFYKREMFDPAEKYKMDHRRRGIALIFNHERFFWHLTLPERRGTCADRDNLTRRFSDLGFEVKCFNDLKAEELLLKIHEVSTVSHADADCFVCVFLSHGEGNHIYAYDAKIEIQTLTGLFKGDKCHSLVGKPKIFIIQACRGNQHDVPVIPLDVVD
Target sequence (P55212 194-293 limits assumed): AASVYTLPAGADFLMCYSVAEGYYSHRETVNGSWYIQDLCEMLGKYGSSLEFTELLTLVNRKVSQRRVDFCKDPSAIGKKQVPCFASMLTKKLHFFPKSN
CaV13 FRET inh – Disruptors of the CACNA1D IQ motif to Ca2+-dependent inactivation inhibitor domain association, primary screening, Förster resonance energy transfer in intact living …; HEK cells, CFP/YFP FRET ICDI-IQ, plate reader, 10 min; percent FRET-ratio fall versus neutral wells; inhibition, % at 12.3 µM; hit rate 0.098% among 340,000;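 active means mean replicate inhibition of at least 30% and at least 1% of replicates passing that level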;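 further: 0% = median of the neutral control wells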
NSD2 HMT inh – NSD2 histone methyltransferase inhibitors, primary screen, biochemical, AlphaScreen, single concentration, set 2; AID 743445, 2014; inhibition, % at 12.5 µM; hit rate 0.54% among 310,000; Histone-lysine N-methyltransferase NSD2 (Homo sapiens), O96028; NSD2 peptide methylation, 120 min; in the data active means inhibition above about 50%
NPR1 activator – GC-A stimulated cGMP production enhancers – HEK293 GC-A cells, cGMP TR-FRET, EC30 ANP, primary screen. Atrial natriuretic peptide receptor 1 (Homo sapiens), P16066. 0% at EC30 ANP, 100% saturating ANP. activation, % at 10 µM. hit rate 0.14% among 370,000. AID 1671463, 2021; in the data active means activation above about 40%
FN deposition inh – inhibitors of fibronectin matrix deposition, primary screen, AH1F cells, Alexa488-fibronectin fluorescence, plate reader | AH1F fibroblasts, overnight | inhibition, % at 12.6 µM | hit rate 0.086% among 350,000;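 active means mean inhibition across replicates of 30% or more, regardless of how many single replicates reach that level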;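 further: positive control wells lacked labelled fibronectin entirely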
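Assay system: AH1F fibroblast monolayer, labelled fibronectin deposition. Amount: 10000 cells per well. Also added: labelled fibronectin 24 nM. Compound: single-point pinned compound. Incubation: cell attachment 1 h, compound and FN exposure overnight. Detection: fluorescence after three HBSS washes, excitation 485 nm, emission 525 nm. Read-out: inhibition of fibronectin deposition signal.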
GC-B act – human GC-B receptor activators, primary screen, HEK293 GC-B cells, cGMP TR-FRET, EC30 CNP. Atrial natriuretic peptide receptor 2 (Homo sapiens), P20594. 0% at EC30 CNP, 100% saturating CNP. activation, % at 10 µM. hit rate 0.11% among 370,000. AID 1920062, 2024;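 active means activation at 10 µM reaching about 35% in either raw or pattern-adjusted values, limit read from the data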
Numbers without * were called inactive; . = no result given; ! = repeats disagree. Hits are enriched below; roughly 0.99% of the tested compounds scored in any of these assays.

SMILES	Casp6 inh	CaV13 FRET inh	NSD2 HMT inh	NPR1 activator	FN deposition inh	GC-B act
C=C1[C@@H](C)[C@H]2[C@H](Cc3ccccc3)NC(=O)[C@]23OC(=O)/C=C/[C@H](O)CCC[C@@H](C)C/C=C/[C@H]3[C@@H]1O	3	-5	.	-3	35*!	6
COc1ccc(/C=N\N=C(N)N)cc1	-3	-7	0	-2	.	5
CCOC(=O)c1c(N)n(Cc2ccc(OC)cc2)c2nc3ccccc3nc12	.	-4	-2	46*	.	44*
CN(C)C1C(=O)C(C(N)=O)=C(O)C2(O)C(=O)C3=C(O)c4c(O)cccc4C(C)(O)C3C(O)C12 (centres undefined)	53*	-5	.	2	0	-9
C=Cc1cc(OC)c2c(c1)c(=O)oc1c2cc(OC)c2c(O)ccc(C3OC(C)C(O)C(C)(O)C3O)c21 (centres undefined)	53*	-6	.	11	-11	3
COCCOC(=O)c1c(N)n(Cc2ccc(OC)cc2)c2nc3ccccc3nc12	.	.	-4	47*	.	47*
CC(C)(O)/C=C/C(=O)C(C)(O)C1C(O)CC2(C)C3CC=C4C(C=C(O)C(=O)C4(C)C)C3(C)C(=O)CC12C (centres undefined)	8	-6	9	-23	46*	-11
CCC(CO)NC(=O)C1C=C2c3cccc4[nH]cc(c34)CC2N(C)C1 (centres undefined)	48*	-5	.	-6	1	-1
NC(N)=N/N=C/c1ccc(N(c2ccccc2)c2ccccc2)cc1	63*	-2	-56	-18	4	-11
COC(=O)c1c(N)n(Cc2ccc(OC)cc2)c2nc3ccccc3nc12	.	.	-2	48*	.	43*
COc1cc2c(c3oc4cccc(O)c4c(=O)c13)[C@@H]1C=CO[C@@H]1O2	.	.	.	1	.	-6
CN1C(=O)C(=Cc2ccc(Sc3ccccc3)o2)C(=O)N(C)C1=O	5	-6	5	46*	19	27
CN1C[C@@H]2N[C@H](C1)C2c1ccc(Br)cc1 (some centres undefined)	.	.	.	.	-5	.
CCOc1ccc(N2C(=O)/C(=C/c3ccc(C)o3)C(=O)NC2=S)cc1	22	-5	37	6	-3	-7
C=C1C(=O)O[C@H]2C[C@@H](C)[C@@H]3C=CC(=O)[C@@]3(C)C[C@H]12	74*	-4	.	4	-8	10
COC(=O)[C@@H]1[C@@H](CO)[C@@H]2Cn3c(ccc(-c4ccc(F)cc4)c3=O)[C@H]1N2C(=O)c1ccccc1F	0	.	.	.	-3	.
C=CCN1[C@@H]2CN(C(C)=O)C[C@H]1C2c1ccccc1 (some centres undefined)	.	.	.	.	-2	.
CCN(CC)C(=O)N[C@H]1C[C@@H]2c3cccc4[nH]cc(c34)C[C@H]2N(C)C1	2	-5	.	0	-9	-5
COc1ccc(N2C(=O)/C(=C/c3ccc(C)o3)C(=O)NC2=S)cc1	40*	-2	37	6	-9	0
O=C(Cc1ccncc1)N1CCCCN2[C@@H](CO)[C@@H](c3ccc(C#CC4(O)CCCC4)cc3)[C@@H]2C1	-1	.	.	.	.	.
c1cc(-c2ccc(C3[C@H]4CNC[C@@H]3N4CC3CC3)cc2)ccn1 (some centres undefined)	0	.	.	.	2	.
O=C1CC=C2C3CC4N(CCC45c4cc(O)c(O)cc4N1C25)CC3=CCBr (centres undefined)	7	-5	107*	-5	.	-7
Cc1ccc(/C=C2\C(=O)NC(=O)N(Cc3ccccc3Cl)C2=O)o1	51*	4	4	37	-29	27
CCOC(=O)[C@@H]1[C@@H]2NC(=S)N(C)[C@@]1(COCc1ccc(OC)cc1)Oc1ccccc12	-3	.	.	.	.	.
C=C1C(C)C2C(Cc3ccccc3)NC(=O)C23C(OC(C)=O)C=CC(C)(O)CC(C)CC=CC3C1O (centres undefined)	2	-7	.	-12	45*	-6
SMILES	Casp6 inh	CaV13 FRET inh	NSD2 HMT inh	NPR1 activator	FN deposition inh	GC-B act
O=C([C@H]1N[C@H]2c3cccc(=O)n3C[C@H]2[C@@H]1CO)N1CCCCC1	.	.	.	.	4	.
COC(=O)C1=C(C(=O)OC)SC2(S1)C(C(=O)OC)=C(C(=O)OC)Sc1c2ssc1=O	3	-6	.	43*	.	65*
O=C1NC(=O)N(c2ccc(Cl)cc2)C(=O)/C1=C\c1ccc(Sc2nc3ccccc3[nH]2)o1	69*	-5	43	-12	5	-2
O=C1NC(=O)N(Cc2ccc(F)cc2)C(=O)/C1=C\c1ccoc1	47*	-4	10	1	0	-3
CN1C[C@H](CO)C[C@@H]2c3cccc4[nH]cc(c34)C[C@H]21	3	-4	-5	1	5	-1
CCCCCCCCn1sccc1=O	-2	.	.	49*	.	14
CC1=C2C[C@H]3[C@@H](CC=C4C[C@@H](O)CC[C@@]43C)[C@@H]2CC[C@]12O[C@@H]1C[C@H](C)CN[C@@H]1C2C (some centres undefined)	-4	.	.	.	.	.
COC(=O)[C@H]1[C@H](CO)[C@H]2Cn3c(ccc(-c4ccncc4)c3=O)[C@@H]1N2CCc1ccccc1	-2	.	.	.	.	.
CCOC(=O)c1c(N)n(CCCOC(=O)c2ccco2)c2nc3ccccc3nc12	.	-6	29	0	.	-2
Cc1ccc(/C=C2\C(=O)NC(=S)N(c3cccc(F)c3)C2=O)o1	48*	-7	.	5	-4	1
COc1ccc(/C=C2\C(=O)NC(=S)N(C)C2=O)cc1C	46*	-7	.	-4	.	5
Cc1ccc(N2C(=O)NC(=O)/C(=C/c3ccc(-c4ccc(C(=O)O)c(Cl)c4)o3)C2=O)cc1	24	-6	44	3	8	0
CC[C@@H](CO)NC(=O)[C@@H]1C=C2c3cccc4[nH]cc(c34)C[C@H]2N(C)C1	62*	-7	.	-4	-3	-5
O=C1NC(=O)C(=Cc2ccc(Sc3ccccc3)o2)C(=O)N1	5	-15	8	51*	-8	49*
CC(C)NC(=O)N1C[C@@H]2C(c3ccccc3)[C@H](C1)N2CC1CC1 (some centres undefined)	.	.	.	.	4	.
CC[C@@H](CO)NC(=O)[C@@H]1C=C2c3cccc4c3c(cn4C)C[C@H]2N(C)C1	73*	-7	.	8	-1	4
NC(=O)c1cn(C2OC(CO)C(O)C2O)c2ncnc(N)c12 (centres undefined)	1	-6	-3	4	53*	6
